Source: PubChem BioAssay
In the library only some 2.2% were active in any assay of this set; here they are far more common.
bCat nuc transl: alters nuclear translocation of beta-catenin in HeLa cells. immunofluorescence imaging. nuclear translocation activity, % at 5 µM. 190,000 tested, 0.3% active;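 active means nuclear translocation activity above 50% at 5 µM, with a well cell count of 50 or more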;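 further: per-cell ratio of nuclear to cytoplasmic median beta-catenin stain intensity; plate controls were DMSO negative control for no effect and GSK-3 inhibitor IX positive control for full effect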
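assay system = human HeLa cells, endogenous beta-catenin | times = compound treatment 24 h, 37°C, 5% CO2 | detection = Anti-beta-catenin immunofluorescence on PFA-fixed, Triton-permeabilized cells, DAPI nuclei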
IEC-6 tox: IEC-6 cytotoxicity, counter-screen for KLF5 inhibitors; luminescence viability; inhibition, % at 5 µM; 290,000 tested, 0.78% active; in the data active means inhibition above about 22%;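 further: 0% = plate median of test compound wells and 100% = cytotoxic reference compound wells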
MT stabilizer: stabilizes microtubules in HeLa cells; % tubulin-high responders, % at 10 µM; 200,000 tested, 0.83% active; HeLa tubulin immunostaining HCS, 24 h; share of cells brighter than vehicle mean+2SD;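 active means plate Z-score above 3 for both tubulin-high and condensed-nucleus cell shares, with cell loss under 80%, at 10 µM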;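 further: anti alpha tubulin signal scored within the nucleus-defined area of each cell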
BaF3 tox: parental Ba/F3 viability inhibition as JAK2V617F counter-screen; CellTiter-Glo ATP luminescence; inhibition, % at 5.6 µM; 220,000 tested, 1.1% active;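 active means inhibition above a per-campaign cutoff, the mean inhibition of all tested compounds plus 3 SD, cut at about 27% in these data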;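 further: 0% = DMSO wells and 100% = JAK Inhibitor I control wells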
Ba/F3 V617F tox: reduce viability of Ba/F3 cells dependent on JAK2V617F; Ba/F3 EpoR-JAK2V617F viability, ATP luminescence; AID 1446; inhibition, % at 5.6 µM; 220,000 tested, 1.1% active;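 active means inhibition above the campaign mean plus 3 SD over all tested compounds, cut at about 24% in these data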;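 further: cytokine-independent growth of Ba/F3 cells driven by EpoR plus mutant JAK2; 0% = DMSO-treated cells and 100% = JAK inhibitor I control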
APP 5UTR inh: APP translation inhibition | inhibition, % at 2 µM | AID 1285 | 190,000 tested, 0.82% active | SH-SY5Y APP 5'UTR-luciferase reporter, luminescence;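 active means inhibition above a set limit, derived from the sample mean plus 3 SD, cut at about 45% in these data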
* = called active by the depositor; / = no result given.

SMILES | bCat nuc transl | IEC-6 tox | MT stabilizer | BaF3 tox | Ba/F3 V617F tox | APP 5UTR inh
COC(=O)c1ccccc1NC(=O)c1nc(S(=O)(=O)Cc2ccccc2)ncc1Cl | / | 9 | / | / | / | /
CC1C/C(=C/c2ccccn2)C(=O)/C(=C/c2ccccn2)C1 (centres undefined) | 23 | 3 | 39* | 73* | 52* | 98*
CC(=O)c1cccc(N2C(=NC(=O)C3CCCCC3)SC3CS(=O)(=O)CC32)c1 (centres undefined) | / | 7 | / | / | / | /
CCOc1ccc(S(=O)(=O)N2CCC(C(=O)N3CCN(c4ccccc4F)CC3)CC2)cc1C | / | 1 | / | / | / | /
Cc1cccc(C)c1OCC(=O)N/N=C/c1ccc2c(c1)OCO2 | 82* | 3 | 32* | 0 | 0 | -6
COc1cc(S(=O)(=O)N2CCN=C2c2ccccc2)ccc1F | / | 2 | 44* | 5 | -3 | -9
COc1cccc(C(=O)NC2CCCN(C3Cc4ccccc4C3)C2)c1OC (centres undefined) | / | -2 | / | / | / | /
Cc1cccc(/C=C/C(=O)c2ccc(NC3=NCCCS3)cc2)c1 | 11 | -2 | 11 | 5 | -1 | -27
Cn1nc(CC(=O)Nc2ccc(N3CCN(C(=O)OC(C)(C)C)CC3)cc2)c2ccccc2c1=O | 1 | 11 | 15 | 60* | 50* | 10
CSc1cc(-c2ccccc2)n(Cc2c(Cl)cccc2Cl)c(=O)c1C#N | / | -1 | 40* | 5 | -2 | 5
COCCCNc1nc2ccccc2nc1NS(=O)(=O)c1cccc(C)c1 | / | 1 | / | / | / | /
O=C(Nc1ccc(O)cc1)c1cccc(Oc2ccc([N+](=O)[O-])cc2)c1 | 6 | -2 | 37* | 5 | -1 | 23
COc1ccccc1NC(=O)CN(c1ccc([N+](=O)[O-])cc1)S(=O)(=O)c1ccccc1 | 1 | 0 | 2 | 7 | 3 | 2
Clc1cc(Br)ccc1OCCOCCN1CCOCC1 | 112* | -1 | 4 | 3 | 0 | -11
O=C(COC(=O)CN1C(=O)C2CCCCC2C1=O)NC1CCS(=O)(=O)C1 (centres undefined) | 0 | -1 | 8 | 2 | -1 | 8
COc1ccc(NC(=S)N(CCCN2CCCC2)Cc2cccn2Cc2ccc(Cl)cc2)cc1Cl | 0 | -4 | 60* | 10 | 5 | 10
COc1ccc(C(NC(=O)C(C)C)c2c(O)ccc3ccccc23)cc1OC (centres undefined) | -1 | 0 | 3 | 8 | 2 | /
COc1ccc(C(C)=O)cc1COc1cccnc1[N+](=O)[O-] | / | 18 | / | / | / | /
CCCCCCOc1ccc(/C(N)=N/O)cc1 | -1 | 0 | 5 | 37* | 27* | -78
Cc1cccc(C(=O)Nc2nc(C)c(C(=O)Nc3ccc4c(c3)CCC4)s2)c1 | / | -4 | 43* | 7 | 1 | -42
C[n+]1c2n(c3ccccc31)N=C(c1cc(C(C)(C)C)c(O)c(C(C)(C)C)c1)CS2 | 1 | 18 | 5 | 79* | 99* | 30
Cc1c(C(=O)C(=O)N2c3ccc(F)cc3CCC2C)c2ccccc2n1C (centres undefined) | 68* | 6 | 6 | 7 | -2 | 83*
CCCCCC[N+](C)(C)CCSSCC[N+](C)(C)CCCCCC | 0 | -4 | / | 4 | -5 | /
CCC(=O)OCCNc1cc(Sc2nccn2C)c2nonc2c1[N+](=O)[O-] | -3 | -5 | 1 | 1 | -2 | 60*
CC1CCC(C(C)C)C(OC(=O)C[n+]2cccc(C(N)=O)c2)C1 (centres undefined) | -1 | -2 | 1 | 8 | 0 | -12
SMILES | bCat nuc transl | IEC-6 tox | MT stabilizer | BaF3 tox | Ba/F3 V617F tox | APP 5UTR inh
O=C(NCc1ccccn1)c1ccc(NS(=O)(=O)c2cccc(Cl)c2)cc1 | / | 0 | / | / | / | /
COc1ccc(Cl)cc1Nc1nc(C)nc2c1oc1ccccc12 | / | 15 | / | / | / | /
CCOC(=O)N1CCN(C(=O)c2ccccc2CCc2ccccc2)CC1 | / | 1 | 3 | -3 | -4 | 1
COc1ccc(N/N=C(\C=N\O)C(=O)c2ccc(OC)cc2)cc1 | / | 11 | 38* | 17 | 10 | 88*
COc1ccc(CN(C)Cc2nc(Cc3cccc(F)c3)no2)c2cccnc12 | 1 | 9 | 3 | 62* | 46* | 3
O=C(NC(=S)NNC(=O)c1ccccc1O)c1cccs1 | / | -11 | / | / | / | /
CCC(C(=O)N1CCC(N2CCCCC2)CC1)n1nc(C)c2sc3ccccc3c2c1=O (centres undefined) | / | 0 | / | / | / | /
Clc1ccc2[nH]c3c(c2c1)CCc1cn[nH]c1-3 | 13 | 1 | 16* | 4 | 4 | 7
Cc1cccc(N2CCN(C(=O)c3ccc4c(c3)OCCO4)CC2C)c1 (centres undefined) | 10 | 6 | 13* | 0 | -2 | -4
CCN(C(=O)CCN1C(=O)/C(=C/c2ccccc2)SC1=S)C1CCS(=O)(=O)C1 (centres undefined) | / | 2 | / | / | / | /
Cc1ccsc1/C=N/NC(=O)c1ccncc1 | -1 | 1 | 2 | 2 | 1 | -3
COc1ccc(NC(=O)C2CCCN2C(=O)Nc2ccc(OC)cc2)cc1 (centres undefined) | / | 4 | / | / | / | /
O=C(CCC(=O)N1CCOc2ccccc21)Nc1ccccc1Cl | / | 2 | / | / | / | /
CC1=C/C(=N\OS(=O)(=O)c2ccccc2)C(C(C)C)=CC1=O | -2 | -4 | 3 | 78* | 86* | 96*
COC(=O)c1cccc(NS(=O)(=O)c2ccc(OC)cc2)c1C | 53* | 22 | 35* | 7 | 1 | 0
CC1CCC2(CC1)NC(=O)N(CC(=O)c1ccc(Cl)s1)C2=O (centres undefined) | / | -2 | / | / | / | /
COc1ccc(/C=N/NC(=O)c2ccn[nH]2)cc1COc1ccc([N+](=O)[O-])c(C)c1 | 1 | 6 | / | 2 | -3 | /
O=C(C1CCCO1)N1CCN(C(=S)Nc2ccc(Cl)cc2)CC1 (centres undefined) | 0 | -4 | 3 | 30* | 39* | -3
Cc1ccc(C(C)C)c(OCC(=O)NN=C2CCCCCCC2)c1 | -2 | 0 | 5 | 3 | -1 | 86*
CCOc1ccc(C2CC(=O)NC3=C2C(=O)CCC3)cc1 (centres undefined) | -2 | 2 | 3 | 2 | 0 | 1
COc1ccc(Cl)cc1N1C(=O)CN(Cc2cc(OC)c(OC)c(OC)c2)C1=S | / | 4 | / | / | / | /
CSc1ccc(NC(=O)N2CC=C(n3c(=O)[nH]c4ccccc43)CC2)cc1 | -2 | 3 | 31* | 2 | -1 | -7
C=CCC(C#Cc1ccccc1)[N+](C)(C)CC=C (centres undefined) | 0 | -1 | 2 | 50* | 41* | 10
S=C(Nc1ccc(Cl)cc1)N1CCN(Cc2ccccc2)CC1 | 1 | 3 | / | 49* | 28* | 2
COc1cc(C(=O)NCCOc2cc(C)cc(C)c2)c(Br)c(OC)c1OC | 4 | -2 | 44* | 6 | 2 | 16
CCC(C)NC(=O)NC(=O)N(C1CCCCC1)S(C)(=O)=O (centres undefined) | / | -2 | 3 | 1 | -1 | -2
COC(=O)Nc1nc2ccc(C(=O)c3ccc(F)cc3)cc2[nH]1 | 66* | 20 | / | 19 | 51* | /
